Experimental data pooled from the literature.
Target: Serine/threonine-protein kinase Nek11 (NEK11, Homo sapiens, UniProt Q8NG66)
One construct used (Q8NG66 1-645): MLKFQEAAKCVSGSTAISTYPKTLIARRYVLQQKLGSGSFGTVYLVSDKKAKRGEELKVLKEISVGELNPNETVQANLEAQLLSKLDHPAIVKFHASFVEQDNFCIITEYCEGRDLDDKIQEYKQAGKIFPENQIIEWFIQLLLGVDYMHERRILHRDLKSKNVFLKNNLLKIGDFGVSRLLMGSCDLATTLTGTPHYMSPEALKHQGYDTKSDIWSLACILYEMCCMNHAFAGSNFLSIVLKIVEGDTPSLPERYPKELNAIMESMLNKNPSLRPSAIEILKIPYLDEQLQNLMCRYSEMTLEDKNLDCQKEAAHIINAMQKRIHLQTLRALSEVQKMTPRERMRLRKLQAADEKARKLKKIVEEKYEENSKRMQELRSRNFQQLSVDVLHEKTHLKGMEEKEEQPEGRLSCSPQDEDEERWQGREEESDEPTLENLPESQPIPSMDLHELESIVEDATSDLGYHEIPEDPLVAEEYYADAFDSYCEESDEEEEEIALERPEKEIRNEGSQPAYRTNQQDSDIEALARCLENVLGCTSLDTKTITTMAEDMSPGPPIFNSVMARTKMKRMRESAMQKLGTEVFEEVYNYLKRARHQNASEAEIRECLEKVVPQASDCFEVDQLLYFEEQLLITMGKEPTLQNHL

| Compound | effect on | mode | technique | tested at | endpoint | value |
| --- | --- | --- | --- | --- | --- | --- |
| COc1cc(-c2cn(C3CCc4c(F)cccc4N(CC(F)(F)F)C3=O)nn2)ccc1-n1cnc(C)c1 (centres unmarked) | cell-free assay | – | competition with immobilised ligand | 1 µM | remaining binding | 100% |
| Nc1ncnc2occ(-c3ccc(NC(=O)Nc4cc(C(F)(F)F)ccc4F)cc3)c12 | cell-free assay | inhibitor | – | 20 µM | remaining signal | 9.3% |
| COc1cc2ncnc(Nc3ccc(F)c(Cl)c3)c2cc1OCCCN1CCOCC1 | cell-free assay | – | – | 0.5 µM | remaining signal | 109% |
| CN([C@@H]1CCc2c(CC(=O)O)c3ccccc3n2C1)S(=O)(=O)c1ccc(F)cc1 | cell-free assay | – | competition with immobilised ligand | 1 µM | remaining binding | 100% |
| Cc1ccc(Nc2nccc(N(C)c3ccc4c(C)n(C)nc4c3)n2)cc1S(N)(=O)=O | enzyme activity | inhibitor | – | 0.3 µM | inhibition | -9% |
| CC(C)(C)c1nc(-c2cccc(NS(=O)(=O)c3c(F)cccc3F)c2F)c(-c2ccnc(N)n2)s1 | enzyme activity | inhibitor | radiometric | 1 µM | remaining activity | 1% |
| NS(=O)(=O)c1cc(NC(=O)C2(c3ccccc3Cl)CC2)ccc1Oc1cccc(Cl)c1 | cell-free assay | – | competition with immobilised ligand | 1 µM | remaining binding | 100% |
| O=C(Nc1cnn(-c2csc(C(=O)NC3COC3)c2)c1)Nc1c(F)cccc1Cl | enzyme activity | inhibitor | – | 5 µM | remaining activity | 89.5% |
| C[C@@H]1CCN(C(=O)CC#N)C[C@@H]1N(C)c1ncnc2[nH]ccc12 | cell-free assay | inhibitor | – | 0.5 µM | remaining signal | 91.7% |
| CNC(=O)c1cc(Oc2ccc(NC(=O)Nc3ccc(Cl)c(C(F)(F)F)c3)cc2)ccn1 | enzyme activity | inhibitor | – | 10 µM | inhibition | 28% |
| CN1CC(Oc2cnc(C#N)cc2-c2ccn3nc(NC(=O)C4CC4)cc3c2)C1 | enzyme activity | inhibitor | – | 1 µM | inhibition | 11% |
| CC1=C(C#N)C(c2ccc3c(c2)c(NC(=O)c2ccccc2C)nn3C)C(C#N)=C(C)N1 | cell-free assay | – | competition with immobilised ligand | 1 µM | remaining binding | 96% |
| Oc1cccc(-c2nc(N3CCOCC3)c3oc4ncccc4c3n2)c1 | cell-free assay | – | – | 0.5 µM | remaining signal | 109% |
| O=C(Nc1cnn(-c2csc(C(=O)NC3COC3)c2)c1)Nc1ccccc1Cl | enzyme activity | inhibitor | – | 5 µM | remaining activity | 145% |
| CCN(CC)CCNC(=O)c1c(C)[nH]c(/C=C2\C(=O)Nc3ccc(F)cc32)c1C | enzyme activity | inhibitor | – | 10 µM | inhibition | 46% |
| O=C(O)[C@H]1[C@H](Cn2nnc3ccccc3c2=O)CC[C@@H]1C(=O)c1ccc(OCCC2CCOCC2)cc1 | cell-free assay | – | competition with immobilised ligand | 1 µM | remaining binding | 100% |
| CCCOc1ccc(OC)c(F)c1C(=O)c1ccc(C(=O)N[C@@H]2CNC[C@H]2NC(=O)c2ccc3[nH]ncc3c2)cc1 | enzyme activity | inhibitor | – | 10 µM | remaining activity | 45% |
| CN1CCN(c2cnc3c(C4CCN(C(=O)c5ccc(OC(F)(F)F)cc5N)CC4)ncnc3c2)CC1 | cell-free assay | – | competition with immobilised ligand | 1 µM | remaining binding | 100% |
| Cc1ccc(NC(=O)c2ccc(C)c(C(F)(F)F)c2)cc1C#Cc1nn(C2CCC(O)CC2)c2ncnc(N)c12 (centres unmarked) | cell-free assay | – | – | 10 µM | remaining signal | 50% |
| N#CCCc1ccc2c(c1)-c1[nH]c3ccc([N+](=O)[O-])cc3c1CC(=O)N2 | cell-free assay | – | – | 0.5 µM | remaining signal | 101% |
